{"source": "ChEMBL document CHEMBL6177937", "about": "“Design, synthesis, and biological evaluation of novel thiazole derivatives as PI3K/mTOR dual inhibitors” (RSC Med Chem, 2024)", "key": {"SW-620": {"system": "SW-620", "assay": "Growth inhibition of human SW620 cells at 10 uM measured after 48 hrs by SRB assay relative to control", "assay_type": "functional", "details": "read-out: GI", "procedure,_shortened": "(§1)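 Single-dose NCI screen at 10 μM: 48 h exposure at 37°C, 5% CO2; adherent cells fixed in cold TCA (final 10%), suspension cells in TCA (final 16%); SRB stain solubilized in 10 mM Trizma base, absorbance 515 nm; percent growth inhibition calculated relative to untreated control and time-zero plates.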"}, "[1]": {"system": "Panel NCI-60 (60 carcinoma cell lines)", "assay": "Antiproliferative activity against human NCI-60 cells assessed as growth inhibition at 10 uM measured after 48 hrs by SRB assay relative to control", "assay_type": "functional", "details": "read-out: GI", "procedure,_shortened": "(§2)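 NCI screen: cells seeded at […] per well and preincubated 24 h (37°C, 5% CO2). Compound stocks in DMSO, tested at a single 10 μM. Exposure 48 h. Adherent cells fixed with cold TCA (10% final), suspension cells with 16% TCA. SRB stain read at 515 nm. Percent growth inhibition reported against time-zero and untreated controls.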"}, "HT-29": {"system": "HT-29", "assay": "Growth inhibition of human HT-29 cells at 10 uM measured after 48 hrs by SRB assay relative to control", "assay_type": "functional", "details": "HT-29, read-out: GI", "procedure,_shortened": "as §2"}, "HCT-116": {"system": "HCT-116", "assay": "Growth inhibition of human HCT-116 cells at 10 uM measured after 48 hrs by SRB assay relative to control", "assay_type": "functional", "details": "read-out: GI", "procedure,_shortened": "as §2"}, "NCI-H460": {"system": "NCI-H460", "assay": "Growth inhibition of human NCI-H460 cells at 10 uM measured after 48 hrs by SRB assay relative to control", "assay_type": "functional", "details": "NCI-H460, read-out: GI", "procedure,_shortened": "as §2"}, "A549": {"system": "A549", "assay": "Growth inhibition of human A549 cells at 10 uM measured after 48 hrs by SRB assay relative to control", "assay_type": "functional", "details": "A549, read-out: GI", "procedure,_shortened": "as §2"}, "OVCAR-3": {"system": "OVCAR-3", "assay": "Growth inhibition of human OVCAR-3 cells at 10 uM measured after 48 hrs by SRB assay relative to control", "assay_type": "functional", "details": "OVCAR-3, read-out: GI", "procedure,_shortened": "as §2"}, "NCI-H322M": {"system": "NCI-H322M", "assay": "Growth inhibition of human NCI-H322M cells at 10 uM measured after 48 hrs by SRB assay relative to control", "assay_type": "functional", "details": "read-out: GI", "procedure,_shortened": "as §2"}, "RPMI-8226": {"system": "RPMI-8226", "assay": "Growth inhibition of human RPMI-8226 cells at 10 uM measured after 48 hrs by SRB assay relative to control", "assay_type": "functional", "details": "RPMI-8226, read-out: GI", "procedure,_shortened": "as §1"}, "MCF7": {"system": "MCF7", "assay": "Growth inhibition of human MCF7 cells at 10 uM measured after 48 hrs by SRB assay relative to control", "assay_type": "functional", "details": "read-out: GI", "procedure,_shortened": "as §2"}, "KM12": {"system": "KM12", "assay": "Growth inhibition of human KM12 cells at 10 uM measured after 48 hrs by SRB assay relative to control", "assay_type": "functional", "details": "KM12, read-out: GI", "procedure,_shortened": "as §2"}, "UO-31": {"system": "UO-31", "assay": "Growth inhibition of human UO-31 cells at 10 uM measured after 48 hrs by SRB assay relative to control", "assay_type": "functional", "details": "read-out: GI", "procedure,_shortened": "as §1"}, "ACHN": {"system": "ACHN", "assay": "Growth inhibition of human ACHN cells at 10 uM measured after 48 hrs by SRB assay relative to control", "assay_type": "functional", "details": "read-out: GI", "procedure,_shortened": "as §2"}, "RXF 393": {"system": "RXF 393", "assay": "Growth inhibition of human RXF 393 cells at 10 uM measured after 48 hrs by SRB assay relative to control", "assay_type": "functional", "details": "read-out: GI", "procedure,_shortened": "as §1"}, "HL-60": {"system": "HL-60", "assay": "Cytotoxicity against human HL-60 cells assessed as reduction in cell viability measured after 24 hrs by MTT assay", "assay_type": "functional, cell-based", "details": "HL-60, 24 h", "procedure,_shortened": "(§3)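 MTT viability with 24 h incubation in 96-well plates. Five semi-log concentrations from 0.01 to 100 μM. Formazan absorbance read at 570 nm, with 690 nm background subtracted. Run in triplicate. IC50 obtained by sigmoidal dose-response fitting. Cells are leukemia HL-60(TB) and normal lymphocytes (PCS-800-017).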"}, "[2]": {"assay": "Cytotoxicity against human PCS-800-017 cells assessed as reduction in cell viability measured after 24 hrs by MTT assay", "assay_type": "toxicity, cell-based", "procedure,_shortened": "as §3"}}, "data": [{"smiles": "CCOc1cc(/C=N/Nc2nc(-c3ccc(Br)cc3)cs2)ccc1OCc1ccccc1", "values": [{"measurement": "inhibition of growth at 10 µM", "setting": "SW-620", "value": 76.1, "unit": "%"}, {"measurement": "inhibition of growth at 10 µM", "setting": "[1]", "value": 31.8, "unit": "%"}, {"measurement": "inhibition of growth at 10 µM", "setting": "HT-29", "value": 73.9, "unit": "%"}, {"measurement": "inhibition of growth at 10 µM", "setting": "HCT-116", "value": 70.9, "unit": "%"}, {"measurement": "inhibition of growth at 10 µM", "setting": "NCI-H460", "value": 78.6, "unit": "%"}, {"measurement": "inhibition of growth at 10 µM", "setting": "A549", "value": 76.4, "unit": "%"}]}, {"smiles": "Cc1c(/C=N/Nc2nc(-c3cccc([N+](=O)[O-])c3)cs2)c(=O)n(-c2ccccc2)n1C", "values": [{"measurement": "inhibition of growth at 10 µM", "setting": "[1]", "value": 16.2, "unit": "%"}]}, {"smiles": "COc1cc(/C=N/Nc2nc(-c3cccc([N+](=O)[O-])c3)cs2)ccc1OCc1ccccc1", "values": [{"measurement": "inhibition of growth at 10 µM", "setting": "[1]", "value": 28.8, "unit": "%"}]}, {"smiles": "O=[N+]([O-])c1cccc(-c2csc(N/N=C/c3ccc4c(c3)OCO4)n2)c1", "values": [{"measurement": "inhibition of growth at 10 µM", "setting": "[1]", "value": 18.2, "unit": "%"}]}, {"smiles": "O=[N+]([O-])c1cc(/C=N/Nc2nc(-c3ccccc3)cs2)ccc1Cl", "values": [{"measurement": "inhibition of growth at 10 µM", "setting": "[1]", "value": 21.5, "unit": "%"}, {"measurement": "inhibition of growth at 10 µM", "setting": "OVCAR-3", "value": 96.2, "unit": "%"}, {"measurement": "inhibition of growth at 10 µM", "setting": "NCI-H322M", "value": 83.1, "unit": "%"}, {"measurement": "inhibition of growth at 10 µM", "setting": "RPMI-8226", "value": 85.1, "unit": "%"}, {"measurement": "inhibition of growth at 10 µM", "setting": "MCF7", "value": 89.9, "unit": "%"}, {"measurement": "inhibition of growth at 10 µM", "setting": "KM12", "value": 86.6, "unit": "%"}]}, {"smiles": "CCOc1cc(/C=N/Nc2nc(-c3ccccc3)cs2)ccc1OCc1ccccc1", "values": [{"measurement": "inhibition of growth at 10 µM", "setting": "[1]", "value": 14.5, "unit": "%"}, {"measurement": "inhibition of growth at 10 µM", "setting": "UO-31", "value": 48.1, "unit": "%"}]}, {"smiles": "C(=N\\Nc1nc(-c2ccccc2)cs1)/c1ccc(OCc2ccccc2)cc1", "values": [{"measurement": "inhibition of growth at 10 µM", "setting": "[1]", "value": 13.1, "unit": "%"}, {"measurement": "inhibition of growth at 10 µM", "setting": "ACHN", "value": 79.8, "unit": "%"}]}, {"smiles": "COc1cc(/C=N/Nc2nc(-c3ccc(Cl)cc3)cs2)ccc1OCc1ccccc1", "values": [{"measurement": "inhibition of growth at 10 µM", "setting": "[1]", "value": 16.5, "unit": "%"}, {"measurement": "inhibition of growth at 10 µM", "setting": "MCF7", "value": 45, "unit": "%"}]}, {"smiles": "CCOc1cc(/C=N/Nc2nc(-c3ccc(Cl)cc3)cs2)ccc1OCc1ccccc1", "values": [{"measurement": "inhibition of growth at 10 µM", "setting": "SW-620", "value": 76.2, "unit": "%"}, {"measurement": "inhibition of growth at 10 µM", "setting": "[1]", "value": 37.1, "unit": "%"}, {"measurement": "inhibition of growth at 10 µM", "setting": "HCT-116", "value": 87.5, "unit": "%"}, {"measurement": "inhibition of growth at 10 µM", "setting": "NCI-H460", "value": 88.8, "unit": "%"}, {"measurement": "inhibition of growth at 10 µM", "setting": "A549", "value": 87.4, "unit": "%"}]}, {"smiles": "CCOc1cc(/C=N/Nc2nc(-c3ccccc3)cs2)ccc1O", "values": [{"measurement": "inhibition of growth at 10 µM", "setting": "[1]", "value": 36.9, "unit": "%"}]}, {"smiles": "COc1cc(/C=N/Nc2nc(-c3ccccc3)cs2)ccc1OCc1ccccc1", "values": [{"measurement": "inhibition of growth at 10 µM", "setting": "[1]", "value": 19.1, "unit": "%"}]}, {"smiles": "O=[N+]([O-])c1cccc(-c2csc(N/N=C/c3ccc(Cl)c([N+](=O)[O-])c3)n2)c1", "values": [{"measurement": "inhibition of growth at 10 µM", "setting": "[1]", "value": 36, "unit": "%"}]}, {"smiles": "CCOc1cc(/C=N/Nc2nc(-c3cccc([N+](=O)[O-])c3)cs2)ccc1OCc1ccccc1", "values": [{"measurement": "inhibition of growth at 10 µM", "setting": "[1]", "value": 23.9, "unit": "%"}, {"measurement": "inhibition of growth at 10 µM", "setting": "RXF 393", "value": 79.2, "unit": "%"}]}, {"smiles": "Cc1c(/C=N/Nc2nc(-c3ccc(Br)cc3)cs2)c(=O)n(-c2ccccc2)n1C", "values": [{"measurement": "inhibition of growth at 10 µM", "setting": "[1]", "value": 9.82, "unit": "%"}]}, {"smiles": "O=[N+]([O-])c1cccc(-c2csc(N/N=C/c3ccc(OCc4ccccc4)cc3)n2)c1", "values": [{"measurement": "inhibition of growth at 10 µM", "setting": "[1]", "value": 18.5, "unit": "%"}]}, {"smiles": "COc1cccc2c1C(=O)c1c(O)c3c(c(O)c1C2=O)C[C@@](O)(C(=O)CO)C[C@@H]3O[C@H]1C[C@H](N)[C@H](O)[C@H](C)O1", "note": "[DOXORUBICIN]", "values": [{"measurement": "IC50", "setting": "HL-60", "value": 0.45, "unit": "µM"}, {"measurement": "IC50 at 24 h", "setting": "[2]", "value": 12.5, "unit": "µM"}]}]}
